Results gathered from unrelated publications.
Compare with care: the assays were run in different laboratories.
Target: Serine/threonine-protein kinase Nek7 (NEK7, Homo sapiens, UniProt Q8TDX7)

O=C(NCC1CCOCC1)c1n[nH]cc1NC(=O)c1c(F)cccc1F
remaining binding (binding, competition with immobilised ligand; 1 µM): 93%

CCC(=O)N[C@H]1CC[C@@H](C(=O)N(C)c2ccc(-c3nc4ccccc4o3)cc2)C1
remaining binding (cell-free assay, competition with immobilised ligand; 1 µM): 98%

Cc1cnn2ncc(-c3ccnc(N(C)C)n3)c2c1
remaining binding (binding; 1 µM): 100%

Nc1ncc2c(n1)-c1c([nH]c3ccc(C#CC4CC4)cc13)CCCC2
remaining binding (binding, competition with immobilised ligand; 1 µM): 88%

Cc1cnc(Nc2ccc(C(=O)N3CCC(N4CCCC4)CC3)cc2)nc1-c1cc2ccccc2s1
remaining binding (binding, competition with immobilised ligand; 1 µM): 0.7%

CN(CCCC(F)(F)F)c1nccc(-c2cnn3ncccc23)n1
remaining binding (binding; 1 µM): 100%

COc1ncc2cc3ccccc3nc2c1C#N
remaining binding (cell-free assay, competition with immobilised ligand; 5 µM): 100%

C[C@H]1CCN(c2nccc(-c3cnn4ncccc34)n2)C1
remaining binding (binding; 1 µM): 100%

COc1cnc(Nc2cccc(S(N)(=O)=O)c2)nc1N1CCN(c2ccccc2)C(=O)C1
remaining binding (binding, competition with immobilised ligand; 1 µM): 91%

Cc1nc(C2CCN(C(=O)c3ccc(OC(F)(F)F)cc3N)CC2)c2ncc(N3CCN(C)CC3)cc2n1
remaining binding (cell-free assay, competition with immobilised ligand; 1 µM): 100%

O=C(NCCCN1CCOCC1)c1ccc(Nc2nccc(-c3cc4ccccc4s3)n2)cc1
remaining binding (binding, competition with immobilised ligand; 1 µM): 52%

CC1CCCN1c1nccc(-c2cnn3ncccc23)n1 (stereo not drawn)
remaining binding (binding; 1 µM): 100%

C=CC(=O)N1CCC(C(=O)NCC(=O)N2CCN(c3nc(-c4cnc(N)nc4C(F)F)nc(N4CCOCC4)n3)CC2)CC1
remaining binding (binding, competition with immobilised ligand; 1 µM): 100%

COc1cc(Nc2nccc(-c3cnn4nc(OC)ccc34)n2)cc(C(F)(F)F)c1
remaining binding (binding, competition with immobilised ligand; 1 µM): 40%

COc1ccc2c(c1)O[C@@H](c1ccc(OC)c(OC)c1)C[C@H]2NC(=O)C1(c2ccc3c(c2)OC(F)(F)O3)CC1
remaining binding (cell-free assay, competition with immobilised ligand; 1 µM): 100%

CCN1CCN(Cc2ccc(C(=O)Nc3ccc(C)c(Oc4ccc5c(c4)CC(=O)N5)c3)cc2C(F)(F)F)CC1
remaining binding (binding, competition with immobilised ligand; 1 µM): 100%

O=C(NCCCC1CCCCC1)c1ccc(CNC(=O)c2cnn(-c3ccccc3)c2C(F)(F)F)cc1
remaining binding (cell-free assay, competition with immobilised ligand; 0.1 µM): 97%

O=C(c1ccc(Nc2ncc(Cl)c(-c3ccc(Cl)s3)n2)cc1)N1CCC(N2CCCC2)CC1
remaining binding (binding, competition with immobilised ligand; 1 µM): 1.4%

c1cnn2ncc(-c3ccnc(N4CCC45COC5)n3)c2c1
remaining binding (binding; 1 µM): 86%

CC(=O)N1CCC(c2ccc(C(=O)NC3=NCCN3)cc2C(F)(F)F)CC1
remaining binding (cell-free assay, competition with immobilised ligand; 1 µM): 100%

COc1ccnn2ncc(-c3ccnc(N(C)C)n3)c12
remaining binding (binding; 1 µM): 100%

CS(=O)(=O)N1CCCC(NC(=O)[C@H](CCC2CCCCC2)NC(=O)c2ccc(CNc3ncnc4c3nnn4-c3ccccc3)cc2)C1 (stereo partly drawn)
remaining binding (cell-free assay, competition with immobilised ligand; 0.1 µM): 88%

N[C@H]1CCN(c2nccc(-c3cnn4ncccc34)n2)C1
remaining binding (binding; 1 µM): 100%

O=C(N1CCS(=O)(=O)CC1)N1C[C@H](c2ccc(OC(F)(F)F)cc2)C[C@H](c2nc(C3CC3)no2)C1
remaining binding (cell-free assay, competition with immobilised ligand; 1 µM): 100%
